One block for each molecule: values may come before it. Active and inactive are the calls of the source. The calls are words filed in the database; no cut-off is given here.
How the values were obtained:
Oryctolagus cuniculus [1] = assay: Progestational activity in Clauberg rabbit at 20 mg/kg/day, sc; type: functional, organism-based
Method in brief: (§1)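 Immature rabbit (Clauberg); uterine stimulation measured for progestational activity, and its antagonism for antiprogestational activity.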

[2] = molecular target: T1, Progesterone receptor (Oryctolagus cuniculus) (UniProt P06186); assay: Displacement of [3H]progesterone from rabbit progesterone receptor after 24 hrs at 0.1 nM to 10 mM
T1 sequence (whole entry): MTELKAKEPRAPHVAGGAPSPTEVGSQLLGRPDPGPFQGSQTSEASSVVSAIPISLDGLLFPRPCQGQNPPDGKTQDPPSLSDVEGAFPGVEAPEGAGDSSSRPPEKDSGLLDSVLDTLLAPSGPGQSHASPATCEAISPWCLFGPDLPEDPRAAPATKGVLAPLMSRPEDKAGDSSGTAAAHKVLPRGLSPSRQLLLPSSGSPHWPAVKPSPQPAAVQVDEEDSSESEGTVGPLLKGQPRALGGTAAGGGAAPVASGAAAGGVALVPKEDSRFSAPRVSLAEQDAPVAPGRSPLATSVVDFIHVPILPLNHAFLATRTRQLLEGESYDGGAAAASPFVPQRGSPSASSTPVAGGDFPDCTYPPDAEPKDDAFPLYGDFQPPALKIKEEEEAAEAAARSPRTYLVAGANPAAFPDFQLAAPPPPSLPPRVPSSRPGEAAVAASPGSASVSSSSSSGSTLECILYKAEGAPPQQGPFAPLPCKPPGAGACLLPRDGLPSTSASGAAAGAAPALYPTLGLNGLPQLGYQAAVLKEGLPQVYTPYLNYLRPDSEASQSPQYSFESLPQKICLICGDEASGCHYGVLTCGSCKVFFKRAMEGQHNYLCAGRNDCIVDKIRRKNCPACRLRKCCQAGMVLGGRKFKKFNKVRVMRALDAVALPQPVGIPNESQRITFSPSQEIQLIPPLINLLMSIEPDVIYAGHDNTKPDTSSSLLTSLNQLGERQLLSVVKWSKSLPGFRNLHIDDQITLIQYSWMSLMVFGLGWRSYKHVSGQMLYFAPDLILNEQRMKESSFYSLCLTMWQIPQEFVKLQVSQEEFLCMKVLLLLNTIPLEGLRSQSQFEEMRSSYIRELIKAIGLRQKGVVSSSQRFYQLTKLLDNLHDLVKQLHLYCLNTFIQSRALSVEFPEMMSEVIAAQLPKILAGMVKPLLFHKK
Method in brief: (§2)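 Uterine cytosol from TE buffer (Tris-HCl, 1 mM EDTA, pH 7.4) homogenate by ultracentrifugation. Competitor 0.1 nM–10 mM with constant label ([3H]estradiol 6000 cpm or [3H]progesterone 20000 cpm), 24 h at 4 °C, started by cytosol addition. Bound label isolated; RBA derived against unlabeled estradiol or progesterone standard curves.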

Oryctolagus cuniculus [3] = assay: Antiprogestational activity in Clauberg rabbit at 20 mg/kg/day, sc; type: functional, organism-based; method in brief: as §1
Rattus norvegicus [4] = assay: Antiandrogenic activity in rat assessed as inhibition of androgen stimulation of ventral prostate at 30 mg/kg/day, sc; type: functional, organism-based; conditions: Prostate gland
Method in brief: (§3)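 Immature, castrated male rats; test compound assessed for ability to inhibit androgen stimulation of seminal vesicle, ventral prostate and levator ani weight.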

Rattus norvegicus [5] = assay: Antiandrogenic activity in rat assessed as inhibition of androgen stimulation of seminal vesicle at 30 mg/kg/day, sc; type: functional, organism-based; method in brief: as §3
Oryctolagus cuniculus [6] = organism: Oryctolagus cuniculus; assay: Displacement of [3H]estradiol from rabbit estrogen receptor after 24 hrs at 0.1 nM to 10 mM; method in brief: as §2
Rattus norvegicus [7] = assay: Uterotropic activity in rat at 1 mg/kg/day, sc administered for 3 days relative to ethynylestradiol; conditions: Uterus
Rattus norvegicus [8] = assay: Antiuterotropic activity in rat assessed as D-estradiol-induced increase in uterine weight inhibition of at 5 mg/kg/day, sc administered for 3 days; type: functional, organism-based
Method in brief: (§4)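 Immature female rats, 45–55 g, given estradiol together with test compound daily for three consecutive days as sesame oil suspension (0.1 mL); vehicle-only controls. Uteri excised, cleaned and weighed to nearest 0.2 mg the day after last treatment.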

Rattus norvegicus [9] = assay: Antifertility activity in Sprague-Dawley rat assessed as no implantation at 4 mg/kg/day, sc administered for 5 days measured on day 10; type: functional, organism-based
Method in brief: (§5)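 Mated females dosed in sesame oil (0.1 mL) over 5 days from day 0 of pregnancy (sperm-positive day). Autopsy on day 10 of presumptive pregnancy; normal and resorbing fetuses counted. ED100 = dose (mg/kg/day) giving no implantation sites.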

Rattus norvegicus [10] = assay: Antiandrogenic activity in rat assessed as inhibition of androgen stimulation of levator ani weight at 30 mg/kg/day, sc; type: functional, organism-based; method in brief: as §3
Oryctolagus cuniculus [11] = assay: Progestational activity in Clauberg rabbit at 10 mg/kg/day, po; type: functional, organism-based; method in brief: as §1
Oryctolagus cuniculus [12] = assay: Antiprogestational activity in Clauberg rabbit at 10 mg/kg/day, po; type: functional, organism-based; method in brief: as §1
Rattus norvegicus [13] = assay: Antifertility activity in Sprague-Dawley rat assessed as no implantation at 10 mg/kg/day, sc administered for 5 days measured on day 10; type: functional, organism-based; method in brief: as §5
Rattus norvegicus [14] = assay: Antifertility activity in sc dosed Sprague-Dawley rat assessed as no implantation administered for 5 days measured on day 10; type: functional; method in brief: as §5
Rattus norvegicus [15] = assay: Uterotropic activity in sc dosed rat administered for 3 days relative to estradiol; type: functional, Uterus
Method in brief: (§6)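 Immature female rats, 45–55 g, dosed daily for 3 days with sesame oil suspension (0.1 mL); vehicle controls. Uteri removed, cleaned, weighed (nearest 0.2 mg) next day. Expressed as percent activity relative to estradiol (sc) or ethynylestradiol (oral).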

Rattus norvegicus [16] = assay: Uterotropic activity in po dosed rat administered for 3 days relative to ethynylestradiol; type: functional, Uterus; method in brief: as §6
Rattus norvegicus [17] = assay: Antifertility activity in Sprague-Dawley rat assessed as no implantation at 6.8 mg/kg/day, po administered for 5 days measured on day 10; type: functional, organism-based; method in brief: as §5
Rattus norvegicus [18] = assay: Antiuterotropic activity in rat assessed as D-estradiol-induced increase in uterine weight inhibition of at 10 ug/kg/day, po administered for 3 days; type: functional, organism-based; method in brief: as §4
Oryctolagus cuniculus [19] = assay: Progestational activity in Clauberg rabbit at 10 mg/kg/day, sc; type: functional, organism-based; method in brief: as §1
Oryctolagus cuniculus [20] = assay: Antiprogestational activity in Clauberg rabbit at 10 mg/kg/day, sc; type: functional, organism-based; method in brief: as §1

SMILES: C[C@]12C[C@@H]3CCC4=CC(=O)CC[C@H]4[C@@H]3C[C@@H]1CC[C@@H]2O
Activity (Rattus norvegicus [4]): inactive
Activity (Rattus norvegicus [5]): inactive
RBA (Oryctolagus cuniculus [6]): 0.06
Activity (Rattus norvegicus [7]): inactive
Activity (Rattus norvegicus [8]): inactive
Activity (Rattus norvegicus [9]): inactive
Activity (Rattus norvegicus [10]): inactive
RBA [2]: < 0.4

SMILES: C#C[C@]1(O)CC[C@H]2C[C@@H]3[C@@H](CCC4=CC(=O)CC[C@H]43)C[C@@]21C
Activity (Oryctolagus cuniculus [11]): inactive
RBA [2]: 2
Activity (Oryctolagus cuniculus [12]): inactive

SMILES: C[C@]12C[C@@H]3CCc4cc(O)ccc4[C@@H]3C[C@@H]1CC[C@@H]2O
RBA (Oryctolagus cuniculus [6]): 2.9
ED100 (Rattus norvegicus [14]): 1 mg/kg/day
relative binding affinity (RBA) (Rattus norvegicus [15]): 0.02

SMILES: C#C[C@]1(O)CC[C@H]2C[C@H]3c4ccc(O)cc4CC[C@H]3C[C@@]21C
relative binding affinity (RBA) (Rattus norvegicus [16]): 0.18
RBA (Oryctolagus cuniculus [6]): 4.4
RBA [2]: < 0.4
Activity (Rattus norvegicus [17]): inactive
Activity (Rattus norvegicus [18]): inactive

SMILES: CC(=O)[C@H]1CC[C@H]2C[C@@H]3[C@@H](CCC4CC(=O)C=C[C@H]43)C[C@@]21C (stereo partly specified)
Activity (Oryctolagus cuniculus [19]): inactive
RBA [2]: 1.9
Activity (Oryctolagus cuniculus [20]): inactive

SMILES: C[C@]12C[C@@H]3CCC4=C(CCC(=O)C4)[C@@H]3C[C@@H]1CC[C@@H]2O
Activity (Rattus norvegicus [4]): inactive
Activity (Rattus norvegicus [5]): inactive
RBA (Oryctolagus cuniculus [6]): < 0.085
Activity (Rattus norvegicus [7]): inactive
Activity (Rattus norvegicus [8]): inactive
Activity (Rattus norvegicus [9]): inactive
Activity (Rattus norvegicus [10]): inactive
RBA [2]: < 0.4

More lines, main results first:

RBA [2]: 1.2
SMILES: CC(=O)[C@H]1CC[C@H]2C[C@@H]3[C@@H](CCC4=CC(=O)CC[C@H]43)C[C@@]21C
Activity (Oryctolagus cuniculus [1]): inactive
Activity (Oryctolagus cuniculus [3]): inactive

RBA (Oryctolagus cuniculus [6]): < 0.025
RBA [2]: < 0.4
SMILES: COc1ccc2c(c1)CC[C@H]1C[C@@]3(C)C(=CC[C@@H]3OC(C)=O)C=C21
Activity (Rattus norvegicus [13]): inactive

Source: ChEMBL document CHEMBL3272247, “Synthesis, antifertility activity, and protein binding affinity of 7(8 leads to 11 alpha)abeo steroids” (1977)
